For data set [1], the target named is TEAD3-YBD recombinant protein (Homo sapiens, UniProt Q99594). Briefly: gel-based ABPP in vitro palmitoylation assay, TEAD3. The data set is classed as biochemical. The note with it: for inhibition of TEAD3 palmitoylation: click-based ABPP assay. The procedure, abridged:
(§1)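 Protein incubated with varying test compound concentrations, 37 °C, 2 h; flufenamic acid as positive control. Then 2.5 μmol/L palmitoyl-CoA on ice, click reaction at RT. Quenched in SDS buffer with 30 mmol/L EDTA, 95 °C, 5 min. Read by Western blot with densitometry; biological triplicates, mean ± SD.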

For data set [2], the target named is T1, TEAD‒YAP interaction (Homo sapiens, UniProt Q99594). As to conditions: FP assay; cited from earlier work.
T1 sequence (Q99594 219-435): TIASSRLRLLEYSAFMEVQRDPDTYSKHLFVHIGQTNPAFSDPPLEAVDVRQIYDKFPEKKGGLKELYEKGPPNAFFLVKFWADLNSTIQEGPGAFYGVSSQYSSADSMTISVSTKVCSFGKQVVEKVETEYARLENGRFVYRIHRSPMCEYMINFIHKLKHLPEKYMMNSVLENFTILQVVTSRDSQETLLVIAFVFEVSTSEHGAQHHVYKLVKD
T1 sequence (P46937 61-100 partner limits assumed): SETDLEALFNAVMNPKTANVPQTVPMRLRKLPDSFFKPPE
For a further data set, the target named is TEAD1-YBD (Homo sapiens, UniProt P28347). Briefly: gel-based ABPP in vitro palmitoylation assay, TEAD1. As to conditions: gel-based ABPP selectivity profiling. It counts as biochemical. The procedure, abridged: as §1
Sequence of TEAD1-YBD (P28347 209-426): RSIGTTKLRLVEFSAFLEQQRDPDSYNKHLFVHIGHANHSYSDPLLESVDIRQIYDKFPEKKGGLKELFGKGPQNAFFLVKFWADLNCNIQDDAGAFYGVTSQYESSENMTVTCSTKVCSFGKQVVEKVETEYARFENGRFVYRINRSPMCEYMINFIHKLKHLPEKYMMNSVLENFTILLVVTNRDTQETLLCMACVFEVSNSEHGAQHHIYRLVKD
The next data set concerns the target TEAD2 (Homo sapiens, UniProt Q15562). Briefly: gel-based ABPP in vitro palmitoylation assay, TEAD2. It counts as biochemical. The note with it: gel-based ABPP selectivity profiling. In outline:
as §1

The target of a further data set is TEAD4 (Homo sapiens, UniProt Q15561). The data set can be described thus: gel-based ABPP in vitro palmitoylation assay, TEAD4. It counts as biochemical. As to conditions: gel-based ABPP selectivity profiling. In outline:
as §1

In data set [3] the target is TEAD3 Y223 mutated to phenylalanine (Homo sapiens, UniProt Q99594, Y230F). Briefly: gel-based ABPP assay, TEAD3 Y223F mutant. The data set is classed as biochemical. The procedure, abridged: as §1
Sequence of TEAD3 Y223 mutated to phenylalanine (Q99594 219-435 Y230F): as the sequence (Q99594 219-435) above, with Y12F counted along it
The target in a further data set is wild-type TEAD3-YBD (Homo sapiens, UniProt Q99594). Briefly: protein thermal shift assay. The data set is classed as binding. The note with it: DSF. In outline:
(§2)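 Differential scanning fluorimetry. 5 μmol/L purified wild-type or mutant protein with 5× SYPRO Orange, in 20 mmol/L HEPES pH 8.5, 100 mmol/L NaCl, 2.5% DMSO, with or without test compound. Ramped 25–95 °C on a real-time PCR instrument, ROX filter. Tm calculated from raw fluorescence data.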

A further data set concerns the target widetype TEAD1 (Homo sapiens, UniProt P28347). Briefly: protein thermal shift assay. It counts as binding. The note with it: DSF. The procedure, abridged: as §2
The next data set has as its target TEAD3-YBD C371A mutant (Homo sapiens, UniProt Q99594, C368A). Briefly: protein thermal shift assay. As to conditions: DSF. It counts as binding. In outline: as §2
For a further data set, the target named is TEAD1 C359S (Homo sapiens, UniProt P28347, C359S). The data set can be described thus: protein thermal shift assay. As to conditions: DSF. It counts as binding. In outline: as §2
Sequence of TEAD1 C359S (P28347 209-426 C359S): as the sequence (P28347 209-426) above, with C151S counted along it
A further data set concerns the target GAL4-TEAD3 (Homo sapiens, UniProt Q99594). Briefly: GAL4-Luc reporter assay, GAL4-TEAD3. The data set is classed as cell-based. In outline:
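HEK293T cells (DMEM, 10% FBS, 1% penicillin/streptomycin) co-transfected with a GAL4-Luc reporter (secreted luciferase, 9×GAL4 binding elements), a GAL4-DBD-fused TEAD1, TEAD2, TEAD3 or TEAD4 expression vector, and a YAP-expressing plasmid. Test compound at the specified concentration, 37 °C, 12 h; luciferase signal read on a plate reader. Mean of three technical replicates.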
A general note: In a reporter assay the amount or activity of a reporter protein is the signal.

For data set [4], the system named is 8xGTIIC-Luc TEADs reporter. Briefly: TEAD luciferase reporter assay. It counts as cell-based. The note with it: HEK293T cells, compared with DC-TEADin1072-N1. The procedure, abridged:
(§3)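 HEK293T seeded at 2 × 10^5/well. Transfected with 200 ng 8xGTIIC-Luc TEAD reporter or TOPFlash β-catenin reporter, plus 20 ng pGL4.75 Renilla as internal control. Cells then exposed to various concentrations of test compound or DMSO. Firefly and Renilla signals measured by dual-luciferase assay.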

In data set [5] the test system is TOP Flash beta-catenin reporter system. Briefly: TOPFlash beta-catenin reporter assay. It counts as cell-based. As to conditions: HEK293T cells. In outline:
as §3

The target of data set [6] is T2, TEAD3 (Homo sapiens, UniProt Q99594). Briefly: cellular thermal shift assay. The data set is classed as cell-based. As to conditions: HEK293T cells, 50 μmol/L, 6 h. The procedure, abridged: (§4)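 HEK293T transfected with N-terminal 3×FLAG-tagged TEAD1–4, then given 50 μmol/L test compound or DMSO, 37 °C, 6 h. Cells trypsinised, PBS-washed, resuspended in PBS with protease inhibitor. Aliquots heated 3 min at set temperatures, then 3 min at room temperature. Three freeze–thaw cycles (liquid nitrogen/RT water), spin 20,000×g, 30 min, 4 °C. Soluble fraction immunoblotted for FLAG, with GAPDH.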
Target sequence in this assay (Q99594 whole entry): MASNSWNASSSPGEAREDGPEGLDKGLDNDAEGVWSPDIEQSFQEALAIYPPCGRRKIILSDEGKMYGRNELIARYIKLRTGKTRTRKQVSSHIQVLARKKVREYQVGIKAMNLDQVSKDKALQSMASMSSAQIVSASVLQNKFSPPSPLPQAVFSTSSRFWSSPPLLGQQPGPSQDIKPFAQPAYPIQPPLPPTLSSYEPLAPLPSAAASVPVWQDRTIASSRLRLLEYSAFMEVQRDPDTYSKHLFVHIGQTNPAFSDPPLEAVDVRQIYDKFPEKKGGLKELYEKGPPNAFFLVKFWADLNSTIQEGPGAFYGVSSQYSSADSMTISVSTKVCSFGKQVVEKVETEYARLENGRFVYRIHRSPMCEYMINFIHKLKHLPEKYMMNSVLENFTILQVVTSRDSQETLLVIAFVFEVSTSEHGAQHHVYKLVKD

Another data set concerns juvenile zebrafish. The data set can be described thus: proportional growth of juvenile zebrafish. It counts as in vivo. The note with it: 2-month-old juveniles, 0.25 μmol/L in water, 14 days. The procedure, abridged:
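AB wild-type zebrafish, 2 months old, both sexes equally, 10 per dish in 30 mL sterilised facility water. Water held 0.25 μmol/L test compound (final) or matching DMSO dilution for 14 days, aerated, refreshed daily; fed twice daily. Fish imaged by stereomicroscope from day 0. Fin length taken from fin base to line joining lobe tips; body length from jaw tip to caudal fin base.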

The target of another data set is TEAD1-YBD C359A mutant (Homo sapiens, UniProt P28347, C359A). Briefly: protein thermal shift assay. The data set is classed as binding. The note with it: DSF.
Sequence of TEAD1-YBD C359A mutant (P28347 209-426 C359A): as the sequence (P28347 209-426) above, with C151A counted along it
Data set [7] has as its target T1, TEAD‒YAP interaction. Briefly: fluorescence polarization assay with FITC-labeled YAP peptide. It counts as binding. The note with it: FP assay, FITC-YAP(61-100), TEAD3 protein. In outline: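 Then 30 nmol/L FITC-YAP(61–100) added for 30 min at room temperature. Polarisation read at ex 480/em 520 nm. Unlabelled synthetic YAP peptide as positive control; triplicates.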
Background: In fluorescence polarisation assays a small probe gives low polarisation when free and higher when bound to something large.

The target in data set [8] is T3, TEAD1 (Homo sapiens, UniProt P28347). The data set can be described thus: cellular thermal shift assay. It counts as cell-based. The note with it: HEK293T cells, 50 μmol/L, 6 h. In outline:
as §4
Target sequence in this assay (P28347 whole entry): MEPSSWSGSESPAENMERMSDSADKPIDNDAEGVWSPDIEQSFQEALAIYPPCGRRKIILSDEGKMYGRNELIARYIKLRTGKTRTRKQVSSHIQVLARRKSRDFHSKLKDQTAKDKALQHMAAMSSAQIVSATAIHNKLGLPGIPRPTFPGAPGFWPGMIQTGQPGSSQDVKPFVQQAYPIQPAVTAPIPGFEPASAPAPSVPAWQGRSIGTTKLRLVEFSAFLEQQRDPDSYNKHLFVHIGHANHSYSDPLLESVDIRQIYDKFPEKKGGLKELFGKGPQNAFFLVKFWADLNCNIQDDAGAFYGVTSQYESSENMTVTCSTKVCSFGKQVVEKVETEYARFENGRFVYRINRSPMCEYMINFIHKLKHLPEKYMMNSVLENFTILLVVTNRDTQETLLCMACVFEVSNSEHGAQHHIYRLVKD

The target of data set [9] is T3, TEAD1. The data set can be described thus: intact protein mass spectrometry, TEAD1. As to conditions: excessive compound, 24 h at 4 °C. The data set is classed as binding. In outline:
(§5)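 Intact-mass LC/MS. Protein diluted to 1 mg/mL in water with 0.1% formic acid; 2 μg injected. Separated on a PLRP-S column with a 15-min water/acetonitrile (0.1% formic acid) gradient at 0.300 mL/min. Analysed on an Orbitrap Fusion with HESI source (capillary 350 °C, 3.5 kV).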
Target sequence in this assay (P28347 209-426): as the sequence (P28347 209-426) above

The target of data set [10] is T2, TEAD3. The data set can be described thus: intact protein mass spectrometry, TEAD3. The note with it: excessive compound, 24 h at 4 °C. The data set is classed as binding. In outline:
as §5
Target sequence in this assay (Q99594 219-435): as the sequence (Q99594 219-435) above

“Also recorded” adds a separate entry of the source. Read-outs that look alike come from different tables or passages of the source.

Sequence of TEAD3-YBD recombinant protein (Q99594 219-435): as above
Sequence of TEAD3-YBD C371A mutant (Q99594 219-435 C368A): as the sequence (Q99594 219-435) above, with C150A counted along it
Sequence of TEAD2 (Q15562 217-447): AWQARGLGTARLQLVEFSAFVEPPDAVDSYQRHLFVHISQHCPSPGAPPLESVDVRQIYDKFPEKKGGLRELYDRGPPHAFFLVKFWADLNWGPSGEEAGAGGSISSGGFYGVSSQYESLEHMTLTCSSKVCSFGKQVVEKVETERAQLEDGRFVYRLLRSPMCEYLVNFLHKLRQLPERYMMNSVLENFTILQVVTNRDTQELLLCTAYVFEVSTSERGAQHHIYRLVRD
Sequence of wild-type TEAD3-YBD (Q99594 219-435): as the sequence (Q99594 219-435) above
Sequence of TEAD4 (Q15561 217-434): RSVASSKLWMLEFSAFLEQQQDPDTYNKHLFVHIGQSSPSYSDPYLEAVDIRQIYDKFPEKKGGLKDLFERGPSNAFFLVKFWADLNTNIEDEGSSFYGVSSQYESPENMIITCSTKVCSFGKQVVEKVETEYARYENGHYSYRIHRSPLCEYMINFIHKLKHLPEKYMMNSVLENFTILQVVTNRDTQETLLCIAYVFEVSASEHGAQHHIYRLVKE
Sequence of GAL4-TEAD3 (Q99594 2-435): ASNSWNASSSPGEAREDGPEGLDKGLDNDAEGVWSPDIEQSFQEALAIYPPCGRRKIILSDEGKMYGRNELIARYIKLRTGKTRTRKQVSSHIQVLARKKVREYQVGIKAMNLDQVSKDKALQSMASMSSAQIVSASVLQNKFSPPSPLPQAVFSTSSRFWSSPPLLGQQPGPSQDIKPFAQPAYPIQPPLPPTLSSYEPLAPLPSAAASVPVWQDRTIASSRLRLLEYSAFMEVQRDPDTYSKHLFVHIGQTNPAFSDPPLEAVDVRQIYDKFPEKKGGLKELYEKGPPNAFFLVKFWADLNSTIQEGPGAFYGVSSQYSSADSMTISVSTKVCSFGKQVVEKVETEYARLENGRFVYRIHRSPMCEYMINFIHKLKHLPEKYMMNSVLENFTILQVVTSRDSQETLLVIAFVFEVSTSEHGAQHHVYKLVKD
Sequence of GAL4-TEAD3 (P46937 whole entry partner, the tested form may be a part): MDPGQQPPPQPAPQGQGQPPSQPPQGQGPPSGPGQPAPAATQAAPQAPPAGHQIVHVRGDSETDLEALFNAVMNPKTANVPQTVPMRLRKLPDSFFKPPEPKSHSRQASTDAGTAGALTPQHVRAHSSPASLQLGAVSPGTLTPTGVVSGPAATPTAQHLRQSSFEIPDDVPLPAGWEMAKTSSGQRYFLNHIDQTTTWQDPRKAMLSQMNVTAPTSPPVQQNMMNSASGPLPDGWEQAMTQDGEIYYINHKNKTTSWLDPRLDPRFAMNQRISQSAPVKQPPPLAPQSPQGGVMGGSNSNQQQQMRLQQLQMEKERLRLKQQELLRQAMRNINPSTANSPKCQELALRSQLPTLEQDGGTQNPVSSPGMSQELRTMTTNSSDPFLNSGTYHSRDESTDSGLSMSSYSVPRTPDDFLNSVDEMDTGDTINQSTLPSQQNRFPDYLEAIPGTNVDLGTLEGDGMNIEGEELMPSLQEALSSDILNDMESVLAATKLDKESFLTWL
Sequence of widetype TEAD1 (P28347 209-426): as the sequence (P28347 209-426) above

Regarding `CCC(=O)N1CCC(CCOc2ccccc2)CC1` [DC-TEADin1072-N1, 1-(4-(2-Phenoxyethyl)piperidin-1-yl)propan-1-one], in data set [1], the “inhibition of TEAD3 palmitoylation” value is listed as “minimal inhibition”.

As to `C=CC(=O)N1CCC(O)(CCCOCc2ccccc2)CC1` [DC-TEAD3in01, 1-(4-(3-(Benzyloxy)propyl)-4-hydroxypiperidin-1-yl)prop-2-en-1-one], in [1], the “inhibition of TEAD3 palmitoylation” value is “potent inhibition”.

Consider `C=CC(=O)N1CCN(CCCOCc2ccccc2)CC1` [DC-TEAD3in02, 1-(4-(3-(Benzyloxy)propyl)piperazin-1-yl)prop-2-en-1-one], for which the “inhibition of TEAD3 palmitoylation” value in data set [1] is listed as “potent inhibition”.

Turning to `O=C(O)c1ccccc1Nc1cccc(C(F)(F)F)c1` [flufenamic acid], at TEAD‒YAP interaction [2], the “effect on TEAD‒YAP interaction” value is “minimal effect”.

As a reminder, the IC50 is the midpoint of a concentration-inhibition curve. As for `C=CC(=O)N1CCCN(CCCOCc2ccccc2)C1` [DC-TEAD3in03, 1-(3-(3-(Benzyloxy)propyl)tetrahydropyrimidin-1(2H)-yl)prop-2-en-1-one], the “selectivity over other TEAD isoforms” value in data set [1] (TEAD3 versus other TEAD isoforms, ABPP assays) came to 100 fold. Also, the “inhibition of TEAD3 palmitoylation” value in [1] is on record as “potent inhibition”. In addition, the “inhibition of TEAD1 palmitoylation” value on TEAD1-YBD is reported as “selectively inhibited”. On TEAD2, the “inhibition of TEAD2 palmitoylation” value is given as “sparing”. Moreover, the “inhibition of TEAD4 palmitoylation” value against TEAD4 is reported as “sparing”. Also, the IC50 in data set [3] is about 18.5 µM. Also, at wild-type TEAD3-YBD, the “effect on thermal stability of TEAD3 protein” value is “significantly improved”. In addition, on widetype TEAD1, the “effect on thermal stability of wild-type TEAD1” value is recorded as “minimal effect”. Besides, on TEAD3-YBD C371A mutant, the “effect on thermal stability of TEAD3 C371A mutant” value is “minimal effect”. For the same molecule, the “effect on thermal stability of TEAD1 C359S mutant” value at TEAD1 C359S is given as “minimal effect”. For the same molecule, on GAL4-TEAD3, inhibition was half-maximal at 1.15 µM (IC50). Further, in data set [4], the TEAD reporter activity result is reported as “significant reduction”. Moreover, in data set [5], the “effect on TOP Flash beta-catenin reporter” value is “minimal effect”. Also, the “thermal stability / soluble fraction of TEAD3 in intact cells” value on TEAD3 [6] is on record as “increased the soluble fraction; also recorded: significantly increases the content of TEAD3 soluble contents”. For the same molecule, in the data set on juvenile zebrafish, the “ectopic or tumorous growth” value was “no ectopic or tumorous growth”. Besides, in the data set with juvenile zebrafish (vs DMSO), the body growth rate result is “did not observe a significant difference”, the body length result is “did not observe a significant difference” and the “growth rate of the caudal fin” value is on record as “reduced the growth rate; also recorded: selective reduction”.

On to `C=CC(=O)N1CCC(CCOc2ccccc2)CC1` [DC-TEADin1072, 1-(4-(2-Phenoxyethyl)piperidin-1-yl)prop-2-en-1-one], for which the IC50 in data set [1] was determined as 0.58 ± 0.12 µM. Besides, on TEAD2, the “inhibition of TEAD2 palmitoylation” value is “sparing”. Besides, the “inhibition of TEAD4 palmitoylation” value against TEAD4 was “sparing”. In addition, the “effect on thermal stability of TEAD3 C371A mutant” value on TEAD3-YBD C371A mutant is on record as “significantly abolished the compound effect”. Moreover, on TEAD1-YBD C359A mutant, the “effect on thermal stability of TEAD1-YBD C359A mutant” value was “significantly abolished the compound effect”. Further, on TEAD‒YAP interaction [7], the “effect on TEAD‒YAP interaction” value is recorded as “minimal effect”. Besides, the “thermal stability of TEAD1 in intact cells” value at TEAD1 [8] is reported as “increase the thermal stability”. Besides, the “thermal stability / soluble fraction of TEAD3 in intact cells” value on TEAD3 [6] is on record as “increase the thermal stability”. Moreover, the “ectopic or tumorous growth” value with juvenile zebrafish was “No obvious ectopic or tumorous growth”. Moreover, in the data set with juvenile zebrafish (vs DMSO), the body growth rate result was “decreased significantly; also recorded: reduction”, the body length entry was “nearly significantly different”, the “growth rate of the caudal fin” value was “reduced; also recorded: reduction” and the “tail (caudal fin) length” value is reported as “no differences”. Also, on TEAD1 [9], the “difference in mass of TEAD1 protein after incubation” value is “+259.5 Da”. For the same molecule, the “difference in mass of TEAD3 protein after incubation” value at TEAD3 [10] is listed as “+259.5 Da”.

Source of the values: PMC8546857 (Acta Pharmaceutica Sinica. B, 2021).
